Activity calls are given as the source filed them. No cut-off for these calls is given here.
Tests used:
Aorta [1] = assay: Vasorelaxant activity in Wistar rat aortic rings assessed as reduction in KCL-induced contractile tone at 30 uM; type: functional
Outline: (§1)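 Endothelium-denuded thoracic aortic rings from male normotensive Wistar rats (250–350 g), equilibrated 60 min, precontracted with KCl 30 mM. Compounds added cumulatively at threefold increasing concentrations up to 30 µM. Efficacy is the maximal relaxation, or the response at 30 µM, as % of KCl tone. pIC50 is −log molar concentration halving tone, not calculated below 50% efficacy; mean ± SE, 5–10 experiments.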

Aorta [2] = assay: Vasorelaxant activity in Wistar rat aortic rings assessed as reduction in KCL-induced contractile tone; type: functional, tissue-based; outline: as §1
Aorta [3] = assay: Vasorelaxant activity in Wistar rat aortic rings assessed as reduction in KCL-induced contractile tone in presence of tetraethylammonium chloride; type: functional, tissue-based
MDA-MB-231 = assay: Antitumor activity against human MDA-MB-231 cells after 6 days by SRB assay; type: functional, cell-based; conditions: MDA-MB-231, 144 h
Outline: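 MDA-MB-231 cells in DMEM with 5% FBS, 37 °C, 5% CO2, seeded 1.3 × 10³ cells/well and adhered 24 h; treated 0.25 to 64 µM (five wells per treatment, vehicle EtOH or DMSO) for 6 days. TCA-fixed, SRB-stained, OD 540 nm. Proliferation index = OD at day 6 / OD at time zero; IC50 from means of three independent experiments.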

Row | IC50 (Aorta [2]) [µM] | IC50 (MDA-MB-231) [µM] | SMILES | Emax at 30 µM (Aorta [1]) [%] | Activity (Aorta [3])
1 | 15.5 | 46.1 | Oc1cc(O)cc(-c2cc3cc(O)ccc3o2)c1 | 77.2 | inactive
2 | 6.92 |  | Oc1ccc(/C=C/c2cc(O)cc(O)c2)cc1 [RESVERATROL] | 83 | inactive
3 | 12.6 | > 100 | Oc1ccc(-c2nc3c(O)cc(O)cc3s2)cc1 | 80.6 | inactive
4 | 12 | 19.4 | Oc1cc(O)cc(-c2nc3ccc(O)cc3s2)c1 | 88.2 | Active
5 | 15.5 | 18.1 | Oc1cc(O)cc(-c2nc3cccc(O)c3s2)c1 | 76.8 | inactive
6 |  |  | O/N=C/c1ccc(-c2cc(O)cc(O)c2)cc1O [SALICYLALDOXIME] |  | Active
7 | 15.8 | 47.4 | Oc1cc(O)cc(-c2cc3ccc(O)cc3nc2Cl)c1 | 84.6 | inactive
8 |  | 67.6 | Oc1ccc(-c2nc3cc(O)cc(O)c3s2)cc1 | 39.6 | inactive
9 | 12.9 |  | Oc1cc(O)cc(-c2ccc3cc(O)ccc3c2)c1 | 78.5 | inactive
10 |  | 17.4 | Oc1cc(O)cc(-c2cnc3cc(O)ccc3c2)c1 | 17.2 | 
